A selection follows.
Apaf1 activ: activates human Apaf-1 apoptosome; O14727; Apaf-1 apoptosome caspase-3 activation, DEVD-Rh110 fluorescence; hits give low values; activity change, negative = activation, % at 20 µM; actives 0.31% (n = 330,000); AID 489031;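 active = activity change at or below -40% at 20 µM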
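Schedule: 30 min preincubation, 50 min reaction, room temperature / System: biochemical Apaf-1 apoptosome reconstitution / Medium: 20 mM HEPES pH 7.5 with CHAPS, BSA / Evaluation: Caspase-3 cleavage activity downstream of Apaf-1 activation / Detection: Caspase-3-released Rh110 fluorescence, 540 nm emission, 480 nm excitation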
Rh110 interf act: interferes with Rh110 fluorescence, flagging false Apaf-1 activators | shares compounds with Apaf1 activ | Rh110 fluorescence interference, quenched caspase reaction, Ex480/Em540 | fluorescence interference (activity change), % at 20 µM, hits read low | 980 tested, under 10 active | AID 504616;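 active = mean activity change at or below -40% when tested at 20 µM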
Apaf-1 act conf2: Apaf-1 (human) activation, single-dose confirmed. shares compounds with Apaf1 activ. reconstituted apoptosome caspase-3 activity, DEVD-Rh110 fluorescence; hits give low values. activity change, negative = activation, % at 20 µM. actives 5% (n = 980). AID 504617;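 active = mean activity change at or below -40%, meaning activation of 40% or more, at 20 µM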
Fluor interf act: Apaf-1 activator counter-screen fluorescence artifact | EC50, µM | 55 tested, under 10 active | shares compounds with Apaf1 activ | fluorescence interference counterscreen, Apaf-1 activator assay; call rule not given here
The depositor's hits bear a star.

SMILES | Apaf1 activ | others
CCC(C)[C@H]1CN=C(N)N1CCc1cc(C(F)(F)F)cc(C(F)(F)F)c1 (some centres undefined) | 57
C[C@H](CO)N1C[C@H](C)[C@@H](CN(C)Cc2ccc(Cl)c(Cl)c2)Oc2c(NC(=O)CCC(F)(F)F)cccc2C1=O | 46
Cc1ccc(N2C(=O)[C@@H]3[C@H](C2=O)C2c4ccccc4C=CN2[C@@H]3C(=O)c2ccco2)c(C)c1 (some centres undefined) | 87
Cc1ccc(N(CC(=O)N/N=C/c2ccc(OC3CSC3)cc2)S(=O)(=O)c2ccccc2)c(C)c1 | 63
Cc1cccc(C)c1N1CCN(c2n[nH]c(N)n2)CC1 | -60* | Rh110 interf act=3;Apaf-1 act conf2=19
CCN1/C(=C/c2ccc3cc(C)ccc3[n+]2CC)Sc2ccc3sccc3c21 | 62
Nc1ccc(N2CCCCCC2)cc1 | 93
O=C1c2ccccc2C(O)N1Cc1cccs1 (centres undefined) | -41* | Rh110 interf act=0;Apaf-1 act conf2=4
CCc1nc(N2CCN(C(C)=O)CC2)c2c3c(sc2n1)CC(C(C)(C)C)CC3 (centres undefined) | 42
Cc1cc2nn(-c3ccc(Cl)cc3)nc2cc1N | 49
C(=N\c1c(-c2ccccc2)nc2n1CCS2)/c1ccccc1 | 41
Oc1ccc(NCc2ccccc2OCc2ccccc2F)cc1 | 92
NC(=O)/C(=C/c1ccc2c(c1)OCO2)NC(=O)c1ccco1 | -44* | Rh110 interf act=1;Apaf-1 act conf2=1
O=C(CCN1CCOCC1)N1CCCC(Nc2ccc(F)cc2)C1 (centres undefined) | -56* | Rh110 interf act=3;Apaf-1 act conf2=5
O=C(NCCOc1nc(N2CCCCC2)nc(N2CCCCC2)n1)Nc1ccccc1 | 41
C[C@H](NC(=O)N1CCn2c1nc1ccccc12)C(=O)NC1CCCCC1 | -168* | Rh110 interf act=15;Apaf-1 act conf2=16
CC(=O)Oc1ccc2c(c1)Oc1cc(OC(C)=O)ccc1C21OC(=O)c2ccccc21 | -259* | Rh110 interf act=-154*;Apaf-1 act conf2=-73*
CCOC(=O)CNCCC(=O)c1ccc(Br)cc1 | 58
CCN(CC)S(=O)(=O)c1cccc(NC(=O)C2SC(=Nc3ccc(C)cc3C)C(C(=O)NCC3CCCO3)=C2N)c1 (centres undefined) | 45
COc1ccccc1CCn1c(N)c(C#N)c2nc3ccccc3nc21 | 40
CCOc1cc(CNc2ccc3cn[nH]c3c2)ccc1OC | 85
O=C(O)CC(C(=O)O)N1C(=O)/C(=C/C=C/c2ccco2)SC1=S (centres undefined) | 85
O=C(NC1CC1)C1=C[C@H](c2ccc(C(F)(F)F)cc2)C[C@H](OCCCCO)O1 | 50
Cn1c(SCC(=O)n2c3c(c4ccccc42)CCCC3)nnc1-c1ccccc1 | 43
COc1ccc(CC2S/C(=N/N=C/c3ccccc3O)NC2=O)cc1 (centres undefined) | -524* | Rh110 interf act=14;Apaf-1 act conf2=23
SMILES | Apaf1 activ | others
C=CCn1c(COc2cccc(C)c2)nnc1SC(C)C(=O)NC1CC1 (centres undefined) | 41
C=CC(=C)CC(NC)c1ccccc1 (centres undefined) | -48* | Rh110 interf act=6;Apaf-1 act conf2=1
O=C1C(N2CCOCC2)=C(n2nnc3ccccc32)C(=O)c2ccccc21 | 94
CCN1CCN(Cc2ccc(NC(=O)c3ccc(C)c(NC(=O)c4csc(-c5ccncc5)n4)c3)cc2C(F)(F)F)CC1 | 59
CCOC(=O)N1CCN(S(=O)(=O)c2ccc(C(=O)N(CCCN(C)C)c3nc4ccc(CC)cc4s3)cc2)CC1 | 55
CCCCCCCCCCCCC/C=C/[C@@H](O)[C@@H](N)CO | 79
OCCC1CN(Cc2ccc3ncccc3c2)CCN1Cc1ccccc1 (centres undefined) | -247* | Rh110 interf act=-1;Apaf-1 act conf2=8
CC(=O)C1=C(C)OC2(O)c3ccccc3C(=O)C12O (centres undefined) | 93
O=C1Cc2cc(S(=O)(=O)N3CCNCC3)ccc2N1 | 40
COc1cc(/C=N/NC(=O)c2ccncc2)ccc1O | 9
